The record followed here is ChEMBL document CHEMBL2203123, “Synthesis and biological evaluation of some hydrazone derivatives as new anticandidal and anticancer agents” (Eur J Med Chem, 2012).

≈ marks a conversion by molar mass, not a printed value.

One data set relates to Salmonella typhimurium. Briefly: Genotoxicity against Salmonella typhimurium TA100 assessed as fold increase in revertants at 0.625 mg/ml after 90 mins by Ames MPF test in presence of S9 fraction relative to baseline. Type of data set: toxicity, organism-based. The conditions noted are these: salmonella enterica subsp. enterica serovar typhimurium, s9, 1.5 h. The procedure, abridged: (§1)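 Ames MPF fluctuation test, TA98 and TA100: overnight cultures reincubated 90 min, then exposed 90 min at 37 °C to compounds at 0.156-5 mg/mL (in DMSO) with or without 4.5% v/v S9; indicator medium added, 48 wells per sample scored yellow after 48 h, triplicate. Fold over baseline = mean positive wells / (mean of DMSO control + 1 SD).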
A general note: The Ames test detects mutagens through reverse mutation in bacteria.
`CN(C)c1ccc(/C=N/NC(=O)CSc2nnnn2C)cc1`: the “fold change (FC)” value is 0.18.

For `Cn1nnnc1SCC(=O)N/N=C/c1ccc(O)cc1`, the “fold change (FC)” value is listed as 0.7.

Another data set concerns Salmonella typhimurium. Briefly: Genotoxicity against Salmonella typhimurium TA98 assessed as fold increase in revertants at 0.156 mg/ml after 90 mins by Ames MPF test in presence of S9 fraction relative to baseline. The class given is toxicity, organism-based. The conditions noted are these: salmonella enterica subsp. enterica serovar typhimurium, s9, 1.5 h. The procedure, abridged:
as §1
On to `CN(C)c1ccc(/C=N/NC(=O)CSc2nnnn2C)cc1`, for which the “fold change (FC)” value is 0.86.

In the case of `Cn1nnnc1SCC(=O)N/N=C/c1ccc(O)cc1`, the “fold change (FC)” value came out at 0.32.

Test system in the next data set: not listed separately
Briefly: Genotoxicity against Salmonella typhimurium TA1535/pSK1002 assessed as induction ratio at 5 mg/ml by umuC assay in absence of S9 fraction. Particulars: salmonella enterica subsp. enterica serovar typhimurium, Salmonella typhimurium TA1535/pSK1002 without S9 fraction. Type of data set: toxicity, organism-based. The procedure, abridged:
(§2)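 umuC Easy CS: TA1535/pSK1002 grown overnight in ampicillin TG medium at 37 °C, then exposed 2 h at 37 °C to compounds at 5, 2.5, 1.25, 0.63 mg/mL with or without S9. Diluted into fresh medium for 2 h growth (OD600), then β-galactosidase with ONPG 30 min at 28 °C, OD420. Positive controls 2-aminoanthracene (+S9), […] (−S9).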
As to `CN(C)c1ccc(/C=N/NC(=O)CSc2nnnn2C)cc1`, the fold induction – broadly, the ratio of treated to control signal – at 5 mg/ml is 0.565.

For the molecule `Cn1nnnc1SCC(=O)N/N=C/c1ccc(O)cc1`, the fold induction at 5 mg/ml was found to be 0.661.

The next data set deals with Salmonella typhimurium. Briefly: Genotoxicity against Salmonella typhimurium TA1535/pSK1002 assessed as growth factor ratio at 5 mg/ml by umuC assay in absence of S9 fraction. The class given is toxicity, organism-based. Particulars: salmonella enterica subsp. enterica serovar typhimurium. The procedure, abridged:
as §2
Turning to `CN(C)c1ccc(/C=N/NC(=O)CSc2nnnn2C)cc1`, the Ratio was 2.781.

Consider `Cn1nnnc1SCC(=O)N/N=C/c1ccc(O)cc1`, for which the Ratio is listed as 2.049.

Another data set deals with Candida albicans. Briefly: Antifungal activity against Candida albicans ATCC 90028 after 24 hrs by microdilution susceptibility assay. The class given is functional. Particulars: ATCC 90028, 24 h. In a few lines: (§3)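 Broth microdilution in Mueller Hinton Broth, compounds from DMSO stocks diluted serially; inocula standardized to 10^6 CFU/mL (McFarland 0.5) from overnight MHB cultures. Plates held 37 °C for 24 h; MIC taken as first well without turbidity, aided by 1% tetrazolium violet added for 3 h at 37 °C. Ketoconazole reference.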
For `CN(C)c1ccc(/C=N/NC(=O)CSc2nnnn2C)cc1`, the MIC – broadly, the lowest concentration that inhibits growth of the organism – was determined as 50 µg/mL (≈ 157 µM).

Molecule `Cn1nnnc1SCC(=O)N/N=C/c1ccc(O)cc1` had an MIC of 1000 µg/mL (≈ 3420 µM).

The next data set concerns Salmonella typhimurium. The experiment in a line: Genotoxicity against Salmonella typhimurium TA100 assessed as fold increase in revertants at 0.3125 mg/ml after 90 mins by Ames MPF test in absence of S9 fraction relative to baseline. The conditions noted are these: salmonella enterica subsp. enterica serovar typhimurium, 1.5 h. The class given is toxicity, organism-based. In a few lines: as §1
Turning to `CN(C)c1ccc(/C=N/NC(=O)CSc2nnnn2C)cc1`, the “fold change (FC)” value was 1.19.

On to `Cn1nnnc1SCC(=O)N/N=C/c1ccc(O)cc1`, for which the “fold change (FC)” value came out at 0.41.

The subject of another data set is Salmonella typhimurium. The experiment in a line: Genotoxicity against Salmonella typhimurium TA100 assessed as fold increase in revertants at 1.25 mg/ml after 90 mins by Ames MPF test in presence of S9 fraction relative to baseline. The class given is toxicity, organism-based. Particulars: salmonella enterica subsp. enterica serovar typhimurium, s9, 1.5 h. The procedure, abridged: as §1
Consider `CN(C)c1ccc(/C=N/NC(=O)CSc2nnnn2C)cc1`, for which the “fold change (FC)” value was 0.26.

Regarding `Cn1nnnc1SCC(=O)N/N=C/c1ccc(O)cc1`, the “fold change (FC)” value is 0.59.

For a further data set, the system named is Nakaseomyces glabratus. The experiment in a line: Antifungal activity against Candida glabrata Osmangazi University clinical isolate after 24 hrs by microdilution susceptibility assay. Type of data set: functional.
Conditions: not given
In a few lines: as §3
The molecule `CN(C)c1ccc(/C=N/NC(=O)CSc2nnnn2C)cc1` had a minimal inhibitory concentration (MIC) of 500 µg/mL (≈ 1570 µM).

`Cn1nnnc1SCC(=O)N/N=C/c1ccc(O)cc1` registered an MIC of 1000 µg/mL (≈ 3420 µM).

Another data set concerns Salmonella typhimurium. Briefly: Genotoxicity against Salmonella typhimurium TA1535/pSK1002 assessed as induction ratio at 2.5 mg/ml by umuC assay in presence of S9 fraction. The class given is toxicity, organism-based. The conditions noted are these: salmonella enterica subsp. enterica serovar typhimurium. The procedure, abridged:
as §2
Regarding `CN(C)c1ccc(/C=N/NC(=O)CSc2nnnn2C)cc1`, the Ratio came out at 0.598.

Take `Cn1nnnc1SCC(=O)N/N=C/c1ccc(O)cc1`: the Ratio was determined as 0.657.

The test system of a further data set is Salmonella typhimurium. Briefly: Genotoxicity against Salmonella typhimurium TA100 assessed as fold increase in revertants at 5 mg/ml after 90 mins by Ames MPF test in absence of S9 fraction relative to baseline. Type of data set: toxicity, organism-based. The conditions noted are these: salmonella enterica subsp. enterica serovar typhimurium, 1.5 h. In a few lines:
as §1
`CN(C)c1ccc(/C=N/NC(=O)CSc2nnnn2C)cc1`: the “fold change (FC)” value is 0.81.

With `Cn1nnnc1SCC(=O)N/N=C/c1ccc(O)cc1`, the “fold change (FC)” value amounted to 0.

Another data set relates to Salmonella typhimurium. The experiment in a line: Genotoxicity against Salmonella typhimurium TA98 assessed as fold increase in revertants at 2.5 mg/ml after 90 mins by Ames MPF test in presence of S9 fraction relative to baseline. The class given is toxicity, organism-based. The conditions noted are these: salmonella enterica subsp. enterica serovar typhimurium, s9, 1.5 h. In a few lines: as §1
With `CN(C)c1ccc(/C=N/NC(=O)CSc2nnnn2C)cc1`, the “fold change (FC)” value is 1.14.

Turning to `Cn1nnnc1SCC(=O)N/N=C/c1ccc(O)cc1`, the “fold change (FC)” value is on record as 0.53.

In a further data set the test system is Nakaseomyces glabratus. Briefly: Antifungal activity against Candida glabrata Anadolu University clinical isolate after 24 hrs by microdilution susceptibility assay.
Conditions: not given
Type of data set: functional. In a few lines: as §3
For the molecule `CN(C)c1ccc(/C=N/NC(=O)CSc2nnnn2C)cc1`, the lowest concentration to inhibit growth (MIC) was 50 µg/mL (≈ 157 µM).

Take `Cn1nnnc1SCC(=O)N/N=C/c1ccc(O)cc1`: the minimal inhibitory concentration (MIC) amounted to 500 µg/mL (≈ 1710 µM).

In another data set the test system is NIH3T3. The experiment in a line: Cytotoxicity against mouse NIH/3T3 cells after 24 hrs by XTT assay. Type of data set: cell-based. The conditions noted are these: NIH3T3, 24 h. The procedure, abridged:
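Mouse NIH3T3 fibroblasts grown in DMEM with fetal calf serum, penicillin/streptomycin, 37 °C, 5% CO2; 20,000 cells/well, treated after 24 h with 0.00316 µM-10 mM compound for 24 h. Viability via XTT (3 h, OD 480 nm, reference 680 nm); % inhibition computed and IC50 fitted by non-linear regression.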
Background: Tetrazolium assays rely on reduction of a dye to a coloured formazan, in cell work by metabolically active cells.
As for `CN(C)c1ccc(/C=N/NC(=O)CSc2nnnn2C)cc1`, 316 µM corresponded to half-maximal inhibition (IC50).

Consider `Cn1nnnc1SCC(=O)N/N=C/c1ccc(O)cc1`, for which half-maximal inhibition (IC50) was put at 632 µM.

The test system of a further data set is Salmonella typhimurium. Briefly: Genotoxicity against Salmonella typhimurium TA100 assessed as fold increase in revertants at 2.5 mg/ml after 90 mins by Ames MPF test in presence of S9 fraction relative to baseline. The class given is toxicity, organism-based. Particulars: salmonella enterica subsp. enterica serovar typhimurium, s9, 1.5 h. The procedure, abridged:
as §1
Regarding `CN(C)c1ccc(/C=N/NC(=O)CSc2nnnn2C)cc1`, the “fold change (FC)” value was found to be 0.15.

On to `Cn1nnnc1SCC(=O)N/N=C/c1ccc(O)cc1`, for which the “fold change (FC)” value is recorded as 0.63.

Test system in another data set: not listed separately
The experiment in a line: Genotoxicity against Salmonella typhimurium TA1535/pSK1002 assessed as induction ratio at 5 mg/ml by umuC assay in presence of S9 fraction. Type of data set: toxicity, organism-based. Particulars: salmonella enterica subsp. enterica serovar typhimurium, Salmonella typhimurium TA1535/pSK1002 with S9 fraction. In a few lines: as §2
For `CN(C)c1ccc(/C=N/NC(=O)CSc2nnnn2C)cc1`, the fold induction at 5 mg/ml was found to be 0.379.

As for `Cn1nnnc1SCC(=O)N/N=C/c1ccc(O)cc1`, the fold induction at 5 mg/ml amounted to 0.419.

Another data set relates to Salmonella typhimurium. The experiment in a line: Genotoxicity against Salmonella typhimurium TA1535/pSK1002 assessed as growth factor ratio at 1.25 mg/ml by umuC assay in absence of S9 fraction. The class given is toxicity, organism-based. Particulars: salmonella enterica subsp. enterica serovar typhimurium. The procedure, abridged: as §2
On to `CN(C)c1ccc(/C=N/NC(=O)CSc2nnnn2C)cc1`, for which the Ratio is listed as 1.191.

Take `Cn1nnnc1SCC(=O)N/N=C/c1ccc(O)cc1`: the Ratio is listed as 1.098.

A further data set concerns Salmonella typhimurium. Briefly: Genotoxicity against Salmonella typhimurium TA1535/pSK1002 assessed as growth factor ratio at 1.25 mg/ml by umuC assay in presence of S9 fraction. Type of data set: toxicity, organism-based. Particulars: salmonella enterica subsp. enterica serovar typhimurium. In a few lines: as §2
With `CN(C)c1ccc(/C=N/NC(=O)CSc2nnnn2C)cc1`, the Ratio worked out at 1.538.

Take `Cn1nnnc1SCC(=O)N/N=C/c1ccc(O)cc1`: the Ratio is reported as 1.277.

Test system in the next data set: not listed separately
The experiment in a line: Genotoxicity against Salmonella typhimurium TA1535/pSK1002 assessed as induction ratio at 1.25 mg/ml by umuC assay in absence of S9 fraction. The class given is toxicity, organism-based. The conditions noted are these: salmonella enterica subsp. enterica serovar typhimurium, Salmonella typhimurium TA1535/pSK1002 without S9 fraction. In a few lines:
as §2
Regarding `CN(C)c1ccc(/C=N/NC(=O)CSc2nnnn2C)cc1`, the fold induction at 1.25 mg/ml is 1.13.

Consider `Cn1nnnc1SCC(=O)N/N=C/c1ccc(O)cc1`, for which the fold induction at 1.25 mg/ml turned out to be 0.99.

Test system in the next data set: not listed separately
The experiment in a line: Genotoxicity against Salmonella typhimurium TA1535/pSK1002 assessed as induction ratio at 0.63 mg/ml by umuC assay in presence of S9 fraction. Type of data set: toxicity, organism-based. The conditions noted are these: salmonella enterica subsp. enterica serovar typhimurium, Salmonella typhimurium TA1535/pSK1002 with S9 fraction. In a few lines: as §2
Turning to `CN(C)c1ccc(/C=N/NC(=O)CSc2nnnn2C)cc1`, the fold induction at 0.63 mg/ml stood at 0.704.

On to `Cn1nnnc1SCC(=O)N/N=C/c1ccc(O)cc1`, for which the fold induction at 0.63 mg/ml turned out to be 0.797.

The next data set relates to Salmonella typhimurium. Briefly: Genotoxicity against Salmonella typhimurium TA98 assessed as fold increase in revertants at 5 mg/ml after 90 mins by Ames MPF test in presence of S9 fraction relative to baseline. The conditions noted are these: salmonella enterica subsp. enterica serovar typhimurium, s9, 1.5 h. The class given is toxicity, organism-based. In a few lines: as §1
For `CN(C)c1ccc(/C=N/NC(=O)CSc2nnnn2C)cc1`, the “fold change (FC)” value is 0.86.

As for `Cn1nnnc1SCC(=O)N/N=C/c1ccc(O)cc1`, the “fold change (FC)” value is recorded as 0.63.

For another data set, the system named is Salmonella typhimurium. The experiment in a line: Genotoxicity against Salmonella typhimurium TA100 assessed as fold increase in revertants at 0.156 mg/ml after 90 mins by Ames MPF test in presence of S9 fraction relative to baseline. Type of data set: toxicity, organism-based. The conditions noted are these: salmonella enterica subsp. enterica serovar typhimurium, s9, 1.5 h. In a few lines: as §1
As to `CN(C)c1ccc(/C=N/NC(=O)CSc2nnnn2C)cc1`, the “fold change (FC)” value stood at 0.33.

In the case of `Cn1nnnc1SCC(=O)N/N=C/c1ccc(O)cc1`, the “fold change (FC)” value amounted to 0.63.

A further data set deals with Salmonella typhimurium. The experiment in a line: Genotoxicity against Salmonella typhimurium TA100 assessed as fold increase in revertants at 2.5 mg/ml after 90 mins by Ames MPF test in absence of S9 fraction relative to baseline. Type of data set: toxicity, organism-based. The conditions noted are these: salmonella enterica subsp. enterica serovar typhimurium, 1.5 h. The procedure, abridged:
as §1
Consider `CN(C)c1ccc(/C=N/NC(=O)CSc2nnnn2C)cc1`, for which the “fold change (FC)” value was determined as 1.14.

As to `Cn1nnnc1SCC(=O)N/N=C/c1ccc(O)cc1`, the “fold change (FC)” value worked out at 0.33.
